Experimental data collected from several papers.
Compare with care: the assays were run in different laboratories.

Compound	test system	conditions	Cmax
NS(=O)(=O)NCCNc1nonc1C(=NO)Nc1ccc(F)c(Br)c1	human, plasma	oral, 300 mg, multiple doses, twice daily, steady state, patients	2480 nM
CC(C)(C(=O)N1CCOc2c(C#N)cncc2C1)C(F)F	human, plasma	oral, 30 mg, single dose, fasted, healthy volunteers	417 ng/mL
N#CN1C[C@H](n2nc(-c3ccc(Oc4ccc(Cl)cn4)cc3)c(C(N)=O)c2N)CCC12CC2	human, plasma	oral, 600 mg, single dose, fed	1060 ng/mL
Cn1cc(-c2ccc(S(=O)(=O)[C@@H]3C[C@@H](C(=O)NC4(C#N)CC4)N(C(=O)C4(C(F)(F)F)CC4)C3)c(C(F)(F)F)c2)cn1	human, plasma	oral, 30 mg, single dose, fasted, healthy volunteers	212 ng/mL
CNCC[C@H](Oc1cccc2ccccc12)c1cccs1	female human, plasma	oral, 60 mg, multiple doses, once daily	54 ng/mL
Cc1nc(Nc2ncc(C(=O)Nc3c(C)cccc3Cl)s2)cc(N2CCN(CCO)CC2)n1	human, plasma	oral, 65 mg/m², multiple doses, twice daily, steady state, patients	168 ng/mL
COCCOc1cnc2ccn([C@H](C)c3nnc4c(F)cc(-c5cnn(C)c5)cn34)c(=O)c2c1	human, plasma	oral, 100 mg, multiple doses, once daily, patients	2300 ng/mL
CCCOc1ccc([C@H]2CNC(=O)N2c2ccc3[nH]cnc3c2)cc1	human, plasma	oral, 200 mg, single dose, fasted, healthy volunteers	1200 ng/mL
CS(=O)(=O)CCNCc1ccc(-c2ccc3ncnc(Nc4ccc(OCc5cccc(F)c5)c(Cl)c4)c3c2)o1	human, serum	oral, 1250 mg, single dose	910 ng/mL
COc1cc(C(=O)NC2CCN(C)CC2)c(F)cc1Nc1ncc(C(F)(F)F)c(Oc2cccc3c2C(=O)N(C)C3)n1	human, plasma	oral, 100 mg, single dose, patients	1320 nM
CC(C)(O)c1ccccc1-c1ccc2[nH]c(/C=C/c3ccc(C(F)(F)F)cc3)nc2c1	male human, plasma	oral, 120 mg, single dose, fasted, healthy volunteers	261 ng/mL
CC(C)(Sc1ccncc1-c1ccc(C#N)c2ccccc12)C(=O)O	male human, plasma	oral, 20 mg, single dose, fed, healthy volunteers	181 ng/mL
CCc1nc2c(C)cc(N3CCN(CC(=O)N4CC(O)C4)CC3)cn2c1N(C)c1nc(-c2ccc(F)cc2)c(C#N)s1	human, plasma	oral, 300 mg, fed, healthy volunteers	3300 ng/mL
Cn1c(=O)oc2ccc(-c3ccc(C[C@@H](C#N)NC(=O)[C@@H]4CNCCCO4)cc3)cc21	male human, plasma	oral, 65 mg, single dose, healthy volunteers	1360 nM
Nc1cc(C(F)(F)F)c(-c2cc(N3CCOCC3)nc(N3CCOCC3)n2)cn1	human, plasma	oral, 25 mg/day, patients	289 ng/mL
CO[C@H]1/C=C\C=C(/C)C(=O)NC2=CC(=O)C(NCCN(C)C)=C(C[C@@H](C)C[C@H](OC)[C@H](O)[C@@H](C)/C=C(\C)[C@@H]1OC(N)=O)C2=O	human, plasma	intravenous, 27 mg/m², patients, infusion	443 ng/mL
CCCCC[C@H](O)CC[C@@H]1[C@H]2Cc3cccc(OCC(=O)O)c3C[C@H]2C[C@H]1O	human, plasma	inhaled, 18 µg, single dose, healthy volunteers	0.43 ng/mL

Compound	test system	conditions	Cmax
CCO[C@H]1CCN(Cc2c(OC)cc(C)c3[nH]ccc23)[C@H](c2ccc(C(=O)O)cc2)C1	human, plasma	oral, 100 mg, multiple doses, twice daily, patients	2640 ng/mL
CNCc1ccc(-c2[nH]c3cc(F)cc4c3c2CCNC4=O)cc1	human, plasma	oral, 600 mg twice daily, multiple doses, steady state	8190 nM
COc1ccc([C@@H]2CN(C(=O)[C@@H](O)CO)C[C@@]2(C)[C@@H](C)O)cc1OC1CN(c2ccc(C)cn2)C1	human, plasma	oral, 5 mg, single dose, healthy volunteers	213 ng/mL
NC(=O)c1cnc2[nH]ccc2c1N[C@@H]1[C@@H]2CC3C[C@H]1C[C@@](O)(C3)C2	human, plasma	oral, 100 mg twice daily, multiple doses, patients	256 ng/mL
Oc1cc(O)c2c(c1)O[C@@H](c1ccc(O)c(O)c1)[C@@H](O)C2	human, plasma	oral, 30 mg, single dose	0.7 ng/mL
FC(F)(F)c1ccc(CNc2ccc(Cc3c[nH]c4ncc(Cl)cc34)cn2)cn1	human, plasma	oral, 1200 mg, multiple doses, patients	8730 ng/mL
COc1ccc(-n2nc(C(N)=O)c3c2C(=O)N(c2ccc(N4CCCCC4=O)cc2)CC3)cc1	human, plasma	oral, 10 mg, healthy volunteers	261 ng/mL
Cc1ccc(C(=O)N(CCCN)[C@@H](c2oc3cc(Cl)ccc3c(=O)c2Cc2ccccc2)C(C)C)cc1	human, plasma	intravenous, 8 mg/m², single dose, patients, infusion	803 ng/mL
CCCCC1=NC2(CCCC2)C(=O)N1Cc1ccc(-c2ccccc2S(=O)(=O)Nc2noc(C)c2C)c(COCC)c1	human, plasma	oral, 800 mg, single dose, fed, healthy volunteers	16200 ng/mL
CCn1c(=O)c(-c2cc(NC(=O)Nc3ccccc3)c(F)cc2Br)cc2cnc(NC)cc21	human, plasma	oral, 250 mg, single dose, patients	1070 ng/mL
CC(C)n1cc(C#N)c2cc(-n3cc(C(=O)O)cn3)ccc21	human, plasma	oral, 400 mg, single dose, fasted, healthy volunteers	14700 ng/mL
C#Cc1cccc(Nc2ncnc3cc(OCCOC)c(OCCOC)cc23)c1	human, plasma	oral, 100 mg, patients	1820 nM
CO[C@H]1CC[C@H](N2C(=O)CNc3ncc(-c4ccc(C(C)(C)O)nc4)nc32)CC1	human, plasma	oral, 30 mg, patients	188 ng/mL
C[C@@]1(c2cc(NC(=O)c3ccc(C#N)cn3)ccc2F)C=CSC(N)=N1	human, plasma	oral, 1 mg, single dose	5.62 ng/mL
CO[C@@H]1[C@H](OC(=O)N2CC(CCN3CCOCC3)C2)CC[C@]2(CO2)[C@H]1[C@@]1(C)O[C@@H]1CC=C(C)C	human, plasma	subcutaneous, 4.8 mg, single dose, healthy volunteers	18.7 ng/mL
C=C(F)C(=O)N1CCN(c2nc(OC[C@@H]3CCCN3C)nc3c2CCN(c2cccc4cccc(Cl)c24)C3)C[C@@H]1CC#N	human, plasma	oral, 600 mg, single dose, fasted	984 ng/mL
O=C(Nc1c(Cl)cncc1Cl)c1ccc(OC(F)F)c(OCC2CC2)c1	human, plasma	oral, 0.5 mg, single dose, fasted	12.5 ng/mL
